As a reminder, the Inhibition is the percentage by which the read-out fell short of the control. A low value points to little suppression.

In brackets after ≈: the same amount, converted by molar mass. Activity calls are given as the source filed them. No cut-off for these calls is given here.

The source of these data is ChEMBL document CHEMBL1123083, “Synthesis and antiherpetic activity of (S)-, (R)-, and (+/-)-9-[(2,3-dihydroxy-1-propoxy)methyl]guanine, linear isomers of 2'-nor-2'-deoxyguanosine” (J Med Chem, 1985).

Series [1] deals with Human alphaherpesvirus 2. Kind of series: In vitro anti viral activity tested against HSV-2(Curtis) virus on Rabbit kidney cell cultures. It counts as functional. The note with it: Human alphaherpesvirus 2, kidney; read-out: ED50 (the source's name). A digest of the protocol:
(§1)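 Confluent primary rabbit kidney monolayers were preincubated with serial drug dilutions in EMEM with 2% fetal calf serum and neomycin. They were then challenged with about 10 TCID50 of HSV-1 Schooler or HSV-2 Curtis and incubated at 37 °C. Cytopathology was scored on day 5. ED50 is the concentration preventing cytopathology in half of the infected cultures.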

In series [2] the test system is Human alphaherpesvirus 1. Kind of series: In vitro anti viral activity tested against HSV-1(Schooler) virus on Rabbit kidney cell cultures. In kind it is functional. The following applies: Human alphaherpesvirus 1, kidney; read-out: ED50 (the source's name). A digest of the protocol:
as §1

The subject of series [3] is Human alphaherpesvirus 1. Kind of series: Efficacy was evaluated against Systemic HSV-1 infection in mice at a daily dose of 3.1 mg/kg administered subcutaneously; Tested mice 10. In kind it is ADME, organism-based. Further details: dose 3.1 mg/kg, route subcutaneous. The following applies: mouse, in vivo, sc. A digest of the protocol: (§2)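 ICR/Ha mice (10–20 g, mixed sex) were infected intraperitoneally with 50–100 LD50 of HSV-1 Schooler. Subcutaneous dosing of 0.1 mL twice daily for 4 days started immediately after infection. Groups were of about 10 mice. Survival was recorded daily for 15 days and reported as survivors/total and mean survival time (95% CI). Transformed survival times were compared with placebo-treated infected mice (p < 0.05).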

Series [4] has as its system Human alphaherpesvirus 1. Kind of series: Evaluated for DNA polymerase inhibition activity against herpes simplex virus-1 (HSV-1). It counts as functional. The gist of the method: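 Step II mixture supplied the phosphorylated test material. Step I: compound with HSV-1 thymidine kinase, 4 h, 37 °C. Step II: then HSV-1-infected HeLa crude extract plus GMP kinase, overnight, 30 °C. A 20 μL sample went to a 1 h, 37 °C DNA polymerase assay at pH 8 with activated salmon sperm DNA, 0.05 mM each dNTP ([³H]dTTP) and infected HeLa extract. (NH₄)₂SO₄ 0.1 M was present for the viral enzyme and omitted for the cellular polymerases. Read-out: TCA-precipitable radioactivity.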

Series [5] relates to Human alphaherpesvirus 1. Kind of series: Efficacy was evaluated against Systemic HSV-1 infection in mice at a daily dose of 12.5 mg/kg administered subcutaneously; Tested mice 10. In kind it is organism-based. Further details: dose 12.5 mg/kg, route subcutaneous. The following applies: mouse, in vivo, sc. The gist of the method:
as §2

In series [6] the test system is DNA polymerase (Homo sapiens). Kind of series: Evaluated for DNA polymerase inhibition activity against HeLa cells.
For series [7], the system named is Human alphaherpesvirus 1. Kind of series: Efficacy was evaluated against Systemic HSV-1 infection in mice at a daily dose of 12.5 mg/kg administered subcutaneously. It counts as ADME, organism-based. Further details: dose 12.5 mg/kg, route subcutaneous. The following applies: mouse, in vivo, sc. The gist of the method: as §2
Series [8] deals with Human alphaherpesvirus 1. Kind of series: Efficacy was evaluated against Systemic HSV-1 infection in mice at a daily dose of 3.1 mg/kg administered subcutaneously. Further details: dose 3.1 mg/kg, route subcutaneous. The note with it: mouse, in vivo, sc. In kind it is ADME, organism-based. A digest of the protocol:
as §2

The subject of series [9] is Human alphaherpesvirus 1. Kind of series: Efficacy was evaluated against Systemic HSV-1 infection in mice at a daily dose of 0.8 mg/kg administered subcutaneously; Tested mice 10. In kind it is organism-based. Further details: dose 0.8 mg/kg, route subcutaneous. The note with it: mouse, in vivo, sc. The gist of the method: as §2
Series [10] deals with Human alphaherpesvirus 2. Kind of series: In vitro anti viral activity tested against HSV-2(Curtis) virus on Rabbit kidney cell cultures; 25-50. In kind it is functional. The note with it: Human alphaherpesvirus 2, kidney; read-out: ED50 (the source's name). A digest of the protocol: as §1
In series [11] the test system is Human alphaherpesvirus 1. Kind of series: Efficacy was evaluated against Systemic HSV-1 infection in mice at a daily dose of 0.8 mg/kg administered subcutaneously. In kind it is ADME, organism-based. The arrangement: dose 0.8 mg/kg, route subcutaneous. The note with it: mouse, in vivo, sc. The gist of the method: as §2
The test system of the next series is Human betaherpesvirus 5. Kind of series: In vitro anti viral activity tested against HCMV(AD169) virus on MRC-5 cell monolayers; NA=Not active at 25 ug/mL. In kind it is functional, organism-based. The note with it: MRC5. A digest of the protocol:
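MRC-5 monolayers were infected with HCMV AD169 for 1 h at 37 °C. Compound diluted in maintenance medium was then added and incubation continued for 7 days at 37 °C. Monolayers were stained and plaques counted. ED50 is the concentration reducing plaque number by 50%.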

For `Nc1nc(O)c2ncn(COCC(O)CO)c2n1` (stereo not drawn), the EC50 was 6 µg/mL (≈ 23.5 µM) with Human alphaherpesvirus 2 [1] and 3 µg/mL (≈ 11.8 µM) in the series with Human alphaherpesvirus 1 [2].

Consider `Nc1nc(O)c2ncn(COCC(O)CO)c2n1` (single isomer, unassigned; form 1) [listing 1 of 2 here], for which the Survivors worked out at 1 with Human alphaherpesvirus 1 [3], 1 in the series on Human alphaherpesvirus 1 [5] and 0 in the series with Human alphaherpesvirus 1 [9]. Moreover, the figures for the Inhibition (in the series on Human alphaherpesvirus 1 [4]; in [6]) were 7% and 0%, respectively. Further, the Average survival in the series on Human alphaherpesvirus 1 [7] amounted to 7.5 days; with Human alphaherpesvirus 1 [8], 6.5 days; with Human alphaherpesvirus 1 [11], 6.3 days. For the same compound, the EC50 in the series on Human alphaherpesvirus 2 [10] and with Human alphaherpesvirus 1 [2] was 25 µg/mL (≈ 97.9 µM) throughout.

Consider `Nc1nc(O)c2ncn(COCC(O)CO)c2n1` (single isomer, unassigned; form 1) [listing 2 of 2 here], for which the ED50 entry in the series on Human betaherpesvirus 5 is “inactive”.
